From ChEMBL document CHEMBL1153560, “In vitro activities of doripenem and six comparator drugs against 423 aerobic and anaerobic bacterial isolates from infected diabetic foot wounds” (2008)
≈ marks a conversion by molar mass, not a printed value.

Columns and labels:
Type in all cases: functional
Prevotella bivia = assay: Antibacterial activity against Prevotella bivia isolated from patient with diabetic foot infection after 44 to 48 hrs by agar dilution method
Method in brief: (§1)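 CLSI M11-A7 agar dilution: serial twofold drug dilutions made on the test day and added to molten agar. Spots of 10^5 CFU were applied by replicator, with drug-free control plates inoculated before and after each set. Incubation was 44 to 48 h at 37°C in an anaerobic chamber. MIC was the lowest concentration giving no growth or a marked change in growth versus controls.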

Clostridium perfringens = assay: Antibacterial activity against Clostridium perfringens isolated from patient with diabetic foot infection after 44 to 48 hrs by agar dilution method
Method in brief: (§2)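 Agar dilution per CLSI M11-A7. Twofold drug dilutions made on the test day and added to molten agar. Replicator-applied inoculum of 10^5 CFU/spot. Drug-free control plates inoculated before and after each drug set. Incubation at 37°C for 44 to 48 h, anaerobic chamber. MIC taken as the lowest concentration giving no growth or a marked change in growth versus controls.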

[1] = tested on: Clostridium malenominatum; assay: Antibacterial activity against Clostridium malenominatum isolated from patient with diabetic foot infection after 44 to 48 hrs by agar dilution method; method in brief: as §1
Lacrimispora sphenoides [2] = assay: Antibacterial activity against Clostridium sphenoides isolated from patient with diabetic foot infection after 44 to 48 hrs by agar dilution method; method in brief: as §1
Cutibacterium acnes [3] = assay: Antibacterial activity against Propionibacterium acnes isolated from patient with diabetic foot infection after 44 to 48 hrs by agar dilution method; method in brief: as §1
Anaerococcus prevotii [4] = assay: Antibacterial activity against Anaerococcus prevotii isolated from patient with diabetic foot infection after 44 to 48 hrs by agar dilution method; method in brief: as §1
Finegoldia magna [5] = assay: Antibacterial activity against Finegoldia magna isolated from patient with diabetic foot infection after 44 to 48 hrs by agar dilution method; method in brief: as §1
[6] = tested on: Peptoniphilus asaccharolyticus; assay: Antibacterial activity against Peptoniphilus asaccharolyticus isolated from patient with diabetic foot infection after 44 to 48 hrs by agar dilution method; method in brief: as §1
Parvimonas micra [7] = assay: Antibacterial activity against Peptostreptococcus micros isolated from patient with diabetic foot infection after 44 to 48 hrs by agar dilution method; method in brief: as §1
Bacteroides fragilis [8] = assay: Antibacterial activity against Bacteroides fragilis isolated from patient with diabetic foot infection after 44 to 48 hrs by agar dilution method; method in brief: as §1
Bacteroides caccae [9] = assay: Antibacterial activity against Bacteroides caccae isolated from patient with diabetic foot infection after 44 to 48 hrs by agar dilution method; method in brief: as §1
Bacteroides ovatus = assay: Antibacterial activity against Bacteroides ovatus isolated from patient with diabetic foot infection after 44 to 48 hrs by agar dilution method; method in brief: as §1
Bacteroides stercoris [10] = assay: Antibacterial activity against Bacteroides stercoris isolated from patient with diabetic foot infection after 44 to 48 hrs by agar dilution method; method in brief: as §1
Bacteroides fragilis [11] = assay: Antibacterial activity against Bacteroides fragilis isolated from patient with diabetic foot infection assessed as percent resistant isolates after 44 to 48 hrs by agar dilution method; method in brief: as §2
Bacteroides caccae [12] = assay: Antibacterial activity against Bacteroides caccae isolated from patient with diabetic foot infection assessed as percent resistant isolates after 44 to 48 hrs by agar dilution method; method in brief: as §2
Bacteroides stercoris [13] = assay: Antibacterial activity against Bacteroides stercoris isolated from patient with diabetic foot infection assessed as percent resistant isolates after 44 to 48 hrs by agar dilution method; method in brief: as §2
[14] = tested on: Bacteroides thetaiotaomicron; assay: Antibacterial activity against Bacteroides thetaiotaomicron isolated from patient with diabetic foot infection assessed as percent resistant isolates after 44 to 48 hrs by agar dilution method; method in brief: as §2
[15] = tested on: Bacteroides thetaiotaomicron; assay: Antibacterial activity against Bacteroides thetaiotaomicron isolated from patient with diabetic foot infection after 44 to 48 hrs by agar dilution method; method in brief: as §1
Bacteroides uniformis [16] = assay: Antibacterial activity against Bacteroides uniformis isolated from patient with diabetic foot infection after 44 to 48 hrs by agar dilution method; method in brief: as §1
[17] = tested on: Parabacteroides distasonis; assay: Antibacterial activity against Parabacteroides distasonis isolated from patient with diabetic foot infection after 44 to 48 hrs by agar dilution method; method in brief: as §1
Porphyromonas somerae = assay: Antibacterial activity against Porphyromonas somerae isolated from patient with diabetic foot infection after 44 to 48 hrs by agar dilution method; method in brief: as §1
Bacteroides uniformis [18] = assay: Antibacterial activity against Bacteroides uniformis isolated from patient with diabetic foot infection assessed as percent resistant isolates after 44 to 48 hrs by agar dilution method; method in brief: as §2
Phocaeicola vulgatus = assay: Antibacterial activity against Bacteroides vulgatus isolated from patient with diabetic foot infection assessed as percent resistant isolates after 44 to 48 hrs by agar dilution method; method in brief: as §2
[19] = tested on: Parabacteroides distasonis; assay: Antibacterial activity against Parabacteroides distasonis isolated from patient with diabetic foot infection assessed as percent resistant isolates after 44 to 48 hrs by agar dilution method; method in brief: as §2
Parabacteroides merdae = assay: Antibacterial activity against Parabacteroides merdae isolated from patient with diabetic foot infection assessed as percent resistant isolates after 44 to 48 hrs by agar dilution method; method in brief: as §2
[20] = tested on: Porphyromonas asaccharolytica; assay: Antibacterial activity against Porphyromonas asaccharolyticus isolated from patient with diabetic foot infection assessed as percent resistant isolates after 44 to 48 hrs by agar dilution method; method in brief: as §2
[21] = tested on: Anaerocolumna aminovalerica; assay: Antibacterial activity against Clostridium aminovalericum isolated from patient with diabetic foot infection assessed as percent resistant isolates after 44 to 48 hrs by agar dilution method; method in brief: as §2
[Clostridium] innocuum = Antibacterial activity against Clostridium innocuum isolated from patient with diabetic foot infection assessed as percent resistant isolates after 44 to 48 hrs by agar dilution method; method in brief: as §2
Lacrimispora sphenoides [22] = assay: Antibacterial activity against Clostridium sphenoides isolated from patient with diabetic foot infection assessed as percent resistant isolates after 44 to 48 hrs by agar dilution method; method in brief: as §2
Cutibacterium acnes [23] = assay: Antibacterial activity against Propionibacterium acnes isolated from patient with diabetic foot infection assessed as percent resistant isolates after 44 to 48 hrs by agar dilution method; method in brief: as §2
Anaerococcus prevotii [24] = assay: Antibacterial activity against Anaerococcus prevotii isolated from patient with diabetic foot infection assessed as percent resistant isolates after 44 to 48 hrs by agar dilution method; method in brief: as §2
Anaerococcus tetradius = assay: Antibacterial activity against Anaerococcus tetradius isolated from patient with diabetic foot infection assessed as percent resistant isolates after 44 to 48 hrs by agar dilution method; method in brief: as §2
Finegoldia magna [25] = assay: Antibacterial activity against Finegoldia magna isolated from patient with diabetic foot infection assessed as percent resistant isolates after 44 to 48 hrs by agar dilution method; method in brief: as §2
[26] = tested on: Peptoniphilus asaccharolyticus; assay: Antibacterial activity against Peptoniphilus asaccharolyticus isolated from patient with diabetic foot infection assessed as percent resistant isolates after 44 to 48 hrs by agar dilution method; method in brief: as §2
[27] = tested on: Peptostreptococcus anaerobius; assay: Antibacterial activity against Peptostreptococcus anaerobius isolated from patient with diabetic foot infection assessed as percent resistant isolates after 44 to 48 hrs by agar dilution method; method in brief: as §2
Parvimonas micra [28] = assay: Antibacterial activity against Peptostreptococcus micros isolated from patient with diabetic foot infection assessed as percent resistant isolates after 44 to 48 hrs by agar dilution method; method in brief: as §2
Anaerococcus vaginalis = assay: Antibacterial activity against Anaerococcus vaginalis isolated from patient with diabetic foot infection after 44 to 48 hrs by agar dilution method; method in brief: as §1

Compound: C[C@@H](O)[C@H]1C(=O)N2C(C(=O)O)=C(S[C@@H]3CN[C@H](C(=O)N(C)C)C3)[C@H](C)[C@H]12 [MEROPENEM]
- MIC50 (Prevotella bivia): 0.06 µg/mL (≈ 0.156 µM)
- MIC90 (Prevotella bivia): 0.125 µg/mL (≈ 0.326 µM)
- MIC50 (Clostridium perfringens): ≤ 0.015 µg/mL
- MIC90 (Clostridium perfringens): ≤ 0.015 µg/mL
- MIC50 [1]: 0.06 µg/mL (≈ 0.156 µM)
- MIC90 [1]: 1 µg/mL (≈ 2.61 µM)
- MIC50 (Lacrimispora sphenoides [2]): 0.06 µg/mL (≈ 0.156 µM)
- MIC90 (Lacrimispora sphenoides [2]): 1 µg/mL (≈ 2.61 µM)
- MIC50 (Cutibacterium acnes [3]): 0.125 µg/mL (≈ 0.326 µM)
- MIC90 (Cutibacterium acnes [3]): 0.25 µg/mL (≈ 0.652 µM)
- MIC50 (Anaerococcus prevotii [4]): 0.03 µg/mL (≈ 0.0782 µM)
- MIC90 (Anaerococcus prevotii [4]): 0.125 µg/mL (≈ 0.326 µM)
- MIC50 (Finegoldia magna [5]): 0.06 µg/mL (≈ 0.156 µM)
- MIC90 (Finegoldia magna [5]): 0.125 µg/mL (≈ 0.326 µM)
- MIC50 [6]: ≤ 0.015 µg/mL
- MIC90 [6]: 0.125 µg/mL (≈ 0.326 µM)
- MIC50 (Parvimonas micra [7]): 0.125 µg/mL (≈ 0.326 µM)
- MIC90 (Parvimonas micra [7]): 0.25 µg/mL (≈ 0.652 µM)
- MIC50 (Bacteroides fragilis [8]): 0.125 µg/mL (≈ 0.326 µM)
- MIC90 (Bacteroides fragilis [8]): 0.25 µg/mL (≈ 0.652 µM)
- MIC50 (Bacteroides caccae [9]): 0.25 µg/mL (≈ 0.652 µM)
- MIC90 (Bacteroides caccae [9]): 1 µg/mL (≈ 2.61 µM)
- MIC50 (Bacteroides ovatus): 0.25 µg/mL (≈ 0.652 µM)
- MIC90 (Bacteroides ovatus): 1 µg/mL (≈ 2.61 µM)
- MIC50 (Bacteroides stercoris [10]): 0.25 µg/mL (≈ 0.652 µM)
- MIC90 (Bacteroides stercoris [10]): 1 µg/mL (≈ 2.61 µM)
- Activity (Bacteroides fragilis [11]): 0%
- Activity (Bacteroides caccae [12]): 0%
- Activity (Bacteroides stercoris [13]): 0%
- Activity [14]: 0%
- MIC50 [15]: 0.25 µg/mL (≈ 0.652 µM)
- MIC90 [15]: 1 µg/mL (≈ 2.61 µM)
- MIC50 (Bacteroides uniformis [16]): 0.25 µg/mL (≈ 0.652 µM)
- MIC90 (Bacteroides uniformis [16]): 1 µg/mL (≈ 2.61 µM)
- MIC50 [17]: 0.25 µg/mL (≈ 0.652 µM)
- MIC90 [17]: 1 µg/mL (≈ 2.61 µM)
- MIC50 (Porphyromonas somerae): ≤ 0.015 µg/mL
- MIC90 (Porphyromonas somerae): ≤ 0.015 µg/mL
- Activity (Bacteroides uniformis [18]): 0%
- Activity (Phocaeicola vulgatus): 0%
- Activity [19]: 0%
- Activity (Parabacteroides merdae): 0%
- Activity [20]: 0%
- Activity [21]: 0%
- Activity ([Clostridium] innocuum): 0%
- Activity (Lacrimispora sphenoides [22]): 0%
- Activity (Cutibacterium acnes [23]): 0%
- Activity (Anaerococcus prevotii [24]): 0%
- Activity (Anaerococcus tetradius): 0%
- Activity (Finegoldia magna [25]): 0%
- Activity [26]: 0%
- Activity [27]: 0%
- Activity (Parvimonas micra [28]): 0%
- MIC50 (Anaerococcus vaginalis): 0.03 µg/mL (≈ 0.0782 µM)
- MIC90 (Anaerococcus vaginalis): 0.125 µg/mL (≈ 0.326 µM)

Compound: Cc1ncc([N+](=O)[O-])n1CCO [METRONIDAZOLE]
- MIC50 (Prevotella bivia): 4 µg/mL (≈ 23.4 µM)
- MIC90 (Prevotella bivia): 4 µg/mL (≈ 23.4 µM)
- MIC50 (Clostridium perfringens): 1 µg/mL (≈ 5.84 µM)
- MIC90 (Clostridium perfringens): 1 µg/mL (≈ 5.84 µM)
- MIC50 [1]: 0.125 µg/mL (≈ 0.73 µM)
- MIC90 [1]: 0.25 µg/mL (≈ 1.46 µM)
- MIC50 (Lacrimispora sphenoides [2]): 0.125 µg/mL (≈ 0.73 µM)
- MIC90 (Lacrimispora sphenoides [2]): 0.25 µg/mL (≈ 1.46 µM)
- MIC50 (Cutibacterium acnes [3]): > 32 µg/mL
- MIC90 (Cutibacterium acnes [3]): > 32 µg/mL
- MIC50 (Anaerococcus prevotii [4]): 0.5 µg/mL (≈ 2.92 µM)
- MIC90 (Anaerococcus prevotii [4]): 1 µg/mL (≈ 5.84 µM)
- MIC50 (Finegoldia magna [5]): 0.5 µg/mL (≈ 2.92 µM)
- MIC90 (Finegoldia magna [5]): 1 µg/mL (≈ 5.84 µM)
- MIC50 [6]: 0.5 µg/mL (≈ 2.92 µM)
- MIC90 [6]: 2 µg/mL (≈ 11.7 µM)
- MIC50 (Parvimonas micra [7]): 0.25 µg/mL (≈ 1.46 µM)
- MIC90 (Parvimonas micra [7]): 1 µg/mL (≈ 5.84 µM)
- MIC50 (Bacteroides fragilis [8]): 0.5 µg/mL (≈ 2.92 µM)
- MIC90 (Bacteroides fragilis [8]): 1 µg/mL (≈ 5.84 µM)
- MIC50 (Bacteroides caccae [9]): 0.5 µg/mL (≈ 2.92 µM)
- MIC90 (Bacteroides caccae [9]): 1 µg/mL (≈ 5.84 µM)
- MIC50 (Bacteroides ovatus): 0.5 µg/mL (≈ 2.92 µM)
- MIC90 (Bacteroides ovatus): 1 µg/mL (≈ 5.84 µM)
- MIC50 (Bacteroides stercoris [10]): 0.5 µg/mL (≈ 2.92 µM)
- MIC90 (Bacteroides stercoris [10]): 1 µg/mL (≈ 5.84 µM)
- Activity (Bacteroides fragilis [11]): 0%
- Activity (Bacteroides caccae [12]): 0%
- Activity (Bacteroides stercoris [13]): 0%
- Activity [14]: 0%
- MIC50 [15]: 0.5 µg/mL (≈ 2.92 µM)
- MIC90 [15]: 1 µg/mL (≈ 5.84 µM)
- MIC50 (Bacteroides uniformis [16]): 0.5 µg/mL (≈ 2.92 µM)
- MIC90 (Bacteroides uniformis [16]): 1 µg/mL (≈ 5.84 µM)
- MIC50 [17]: 0.5 µg/mL (≈ 2.92 µM)
- MIC90 [17]: 1 µg/mL (≈ 5.84 µM)
- MIC50 (Porphyromonas somerae): 0.05 µg/mL (≈ 0.292 µM)
- MIC90 (Porphyromonas somerae): 0.25 µg/mL (≈ 1.46 µM)
- Activity (Bacteroides uniformis [18]): 0%
- Activity (Phocaeicola vulgatus): 0%
- Activity [19]: 0%
- Activity (Parabacteroides merdae): 0%
- Activity [20]: 0%
- Activity [21]: 0%
- Activity ([Clostridium] innocuum): 0%
- Activity (Lacrimispora sphenoides [22]): 0%
- Activity (Cutibacterium acnes [23]): 100%
- Activity (Anaerococcus prevotii [24]): 0%
- Activity (Anaerococcus tetradius): 0%
- Activity (Finegoldia magna [25]): 0%
- Activity [26]: 0%
- Activity [27]: 0%
- Activity (Parvimonas micra [28]): 0%
- MIC50 (Anaerococcus vaginalis): 0.5 µg/mL (≈ 2.92 µM)
